This note sets out measurements from ChEMBL document CHEMBL4665801, “Pyrazole-Based Lactate Dehydrogenase Inhibitors with Optimized Cell Activity and Pharmacokinetic Properties” (J Med Chem, 2020).

Activity calls are given as the source filed them.

Assay [1] has as its target T1, L-lactate dehydrogenase A chain (Homo sapiens, UniProt P00338). The experiment in a line: Inhibition of LDHA in human MIA PaCa-2 cells assessed as decrease in lactate production incubated for 2 hrs by lactate oxidase-coupled fluorescence based assay. Format: cell-based.
For another assay, the system named is A673. The experiment in a line: Cytotoxicity against human A673 cells assessed as reduction in cell viability after 48 hrs by CellTiter-Glo assay. Particulars: A673, 48 h. Format: functional, cell-based.
Assay [2] relates to Mus musculus. In words: In vivo inhibition of LDH in human A673 cells xenografted athymic nude CrTac:NCr-Foxn1nu mouse assessed as reduction in tumor LDH activity at 50 mg/kg, iv after 6 hrs by UV-VIS spectrometric method relative to control. Format: functional. The essentials: (§1)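 Female athymic nude mice carried SQ A673 flank xenografts (2 million cells) and received a single IV dose of 50 mg/kg in PBS-based vehicle. Four mice per time point were sacrificed at 1, 3, 6 and 24 h. Frozen tumor (10–50 mg) was pulverized and lysed in PBS pH 7.4 with 0.1% Triton X-100 on ice for 1 h. Cleared lysate (10–20 μg) was assayed with 10 mM pyruvate and 0.3 mM final NADH, reading NADH oxidation at 340 nm at 37 °C.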

A further assay is filed under the species Sus scrofa. The experiment in a line: Inhibition of porcine heart MDH using malic acid as substrate preincubated for 10 mins followed by substrate addition and measured after 5 mins by resazurin based fluorescence based assay. The note with it: time 15.0 min.
Assay [3] concerns the target T1, L-lactate dehydrogenase A chain. In words: Inhibition of GS[HiBiT]GS-tagged LDHA (unknown origin) expressed in HEK-293T cells measured after 1 hr by […]. Format: cell-based. In a few lines:
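HEK293T cells were transiently transfected for 24 h with CMV-driven LDHA carrying a C-terminal GS[HiBiT]GS tag, then reseeded at 2500 cells/well in DPBS with Ca/Mg and 1 g/L glucose. […] Cells were lysed with NP40, and 11S (100 nM final) plus furimazine was added.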

Assay [4] shares this target. The experiment in a line: Inhibition of LDHA in human A673 cells assessed as decrease in lactate production incubated for 2 hrs by lactate oxidase-coupled fluorescence based assay. Format: cell-based.
The subject of the next assay is MIA PaCa-2. The experiment in a line: Cytotoxicity against human MIA PaCa-2 cells assessed as reduction in cell viability after 48 hrs by CellTiter-Glo assay. Format: functional, cell-based. Particulars: MIA PaCa-2, 48 h.
For assay [5], the target named is T1, L-lactate dehydrogenase A chain. In words: Inhibition of recombinant human LDHA using sodium pyruvate as substrate preincubated for 5 mins followed by diaphorase/resazurin addition and measured after 20 mins by fluorescence based assay.
The subject of assay [6] is Mus musculus. In words: In vivo inhibition of LDH in human A673 cells xenografted athymic nude CrTac:NCr-Foxn1nu mouse assessed as reduction in tumor LDH activity at 50 mg/kg, iv after 1 hr by NADH-based UV-VIS spectrometric method relative to control. Format: functional, organism-based. The essentials:
as §1

Assay [7] can be described thus: In vivo inhibition of LDH in human A673 cells xenografted athymic nude CrTac:NCr-Foxn1nu mouse assessed as tumor residual LDH activity at 50 mg/kg, iv after 1 hr by UV-VIS spectrometric method relative to control. Format: functional. In a few lines: as §1
The target in assay [8] is L-lactate dehydrogenase B chain (Homo sapiens) (UniProt P07195). The experiment in a line: Inhibition of recombinant human LDHB using sodium pyruvate as substrate preincubated for 5 mins followed by diaphorase/resazurin addition and measured after 20 mins by fluorescence based assay.
Assay [9] deals with T1, L-lactate dehydrogenase A chain. In words: Binding affinity to human His-tagged LDHA by SPR analysis. In a few lines:
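SPR on a Mass-1 instrument gave K_D and k_off. Residence time τ was calculated as 1/k_off (s⁻¹).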

Sequence of L-lactate dehydrogenase B chain (Homo sapiens) (P07195 2-334 limits assumed): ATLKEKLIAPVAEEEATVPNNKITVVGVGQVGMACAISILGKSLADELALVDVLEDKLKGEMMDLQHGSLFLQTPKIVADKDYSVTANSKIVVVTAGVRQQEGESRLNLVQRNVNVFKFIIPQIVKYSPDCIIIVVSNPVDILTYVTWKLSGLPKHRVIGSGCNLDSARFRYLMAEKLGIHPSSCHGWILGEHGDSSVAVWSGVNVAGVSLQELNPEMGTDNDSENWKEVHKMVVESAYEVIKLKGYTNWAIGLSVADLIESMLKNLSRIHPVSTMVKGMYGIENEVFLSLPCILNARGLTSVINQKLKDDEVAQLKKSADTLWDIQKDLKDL

Turning to `NS(=O)(=O)c1ccc(Cc2c(-c3cccc(C#Cc4ccc(C5CC5)s4)c3)nn(-c3nc(C(=O)O)cs3)c2CC2CC2)cc1F`, the IC50 in assay [1] was 434 nM; with A673, 332 nM; in assay [3], 183 nM; in assay [4] it was 403 nM; in the assay with MIA PaCa-2 it was 342 nM; in assay [5] it was 201 nM. Besides, the inhibition entry (with Mus musculus [2]; with Mus musculus [6]; in assay [8]) was “Active” in each case. The inhibition result in the assay filed under Sus scrofa was “inactive”. Besides, in [7], the Activity was less than 40%.
On to `NS(=O)(=O)c1ccc(Cc2c(-c3ccc(F)c(C#CCC4CCCC4)c3)nn(-c3nc(C(=O)O)cs3)c2CC2CC2)cc1F`, for which the IC50 in assay [1] came to 424 nM; in the assay with A673 it was 939 nM; in assay [3], 178 nM; in assay [4], 487 nM; in the assay on MIA PaCa-2, 848 nM; in [5], 202 nM. Moreover, in the assay listed under Sus scrofa, the inhibition entry is “inactive”. This molecule returned a Kd in assay [9] of 0.123 nM. For the same molecule, the inhibition result in assay [8] was “Active”.
As for `NS(=O)(=O)c1ccc(Cc2c(-c3ccc(F)c(C#CC4CCCC4)c3)nn(-c3nc(C(=O)O)cs3)c2CC2CC2)cc1F`, the IC50 amounted to 333 nM in assay [1]; 100 nM in the assay with A673; 112 nM in assay [3]; 509 nM in assay [4]; 314 nM with MIA PaCa-2; 22 nM in assay [5]. Moreover, the inhibition entry in the assay listed under Sus scrofa is “inactive”. In assay [9], this molecule displayed a dissociation constant Kd of 0.0193 nM. Besides, the inhibition result in assay [8] was “Active”.
